PLCb3 inh – inhibitors of human phospholipase C beta3. inhibition, % at 12.2 µM. Q01970. 0.18% of 370,000 active. Purified PLC-beta3, fluorogenic substrate, fluorescence. AID 720704;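 note: 0% = median of compound wells on plate and 100% = full blocker control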
sPLA2-III inh – Blocks human group III sPLA2 activity. inhibition, % at 12.2 µM. AID 743126. 0.56% of 370,000 active. QFRET BODIPY PC-A2 liposome hydrolysis, fluorescence. Q9NZ20;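 active = inhibition above mean plus 3 SD of compounds lying within the high and low control bounds, cut at about 19% in these data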;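 note: 0% = median of test compound wells and 100% = no enzyme DMSO wells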
procasp7 counter – counter-screen for procaspase-3 activators: activators of human procaspase-7. activation, % at 8.5 µM. recombinant procaspase-7, Ac-DEVD-pNA absorbance 405 nm; D23A/D198A/D206A triple mutant, cannot self-cleave; scale: DMSO 0, 5 µM enzyme 100. 0.093% of 330,000 active. P55210;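 active = percent activation above the screen-wide mean plus 3 SD, cut at about 25% in these data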
Target sequence (P55210 whole entry D23A/D198A/D206A): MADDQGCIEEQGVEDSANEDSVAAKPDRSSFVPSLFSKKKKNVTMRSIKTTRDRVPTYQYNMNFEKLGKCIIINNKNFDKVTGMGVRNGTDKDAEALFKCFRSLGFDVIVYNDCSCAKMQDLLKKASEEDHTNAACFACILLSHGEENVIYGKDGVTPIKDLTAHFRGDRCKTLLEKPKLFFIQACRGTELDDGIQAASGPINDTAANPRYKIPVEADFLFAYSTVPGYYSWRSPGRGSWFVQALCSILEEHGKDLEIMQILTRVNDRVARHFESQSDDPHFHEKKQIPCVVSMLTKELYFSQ
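Detection: p-Nitroaniline absorbance at 405 nm, read at 0 and 120 min; system: Uncleavable procaspase-7 mutant enzyme; evaluation: % activation from two-timepoint absorbance difference, scaled to controls; times: 1 h enzyme–compound preincubation and 2 h substrate reaction, both 25 °C; buffer or medium: Zinc-free HEPES pH 7.4 with 300 mM NaCl, 0.01% Triton X-100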
PLCg1 inh – blocks human PLC-gamma1 enzyme activity; purified PLC-gamma1, fluorogenic substrate, fluorescence; inhibition, % at 12.2 µM; 0.84% of 370,000 active; in the data active = inhibition above about 9.5%
proCasp3 act – activates human procaspase-3; AID 463141; 0.11% of 330,000 active; P42574; activation, % at 8.5 µM; recombinant procaspase-3 D3A, Ac-DEVD-pNA absorbance 405 nm;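 active = activation above the mean of all tested compounds plus 3 SD, cut at about 21% in these data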;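 note: 0% = DMSO alone and 100% = DMSO wells spiked with extra 5 µM PC-3 D3A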
Target sequence (P42574 whole entry D9A/D28A/D175A): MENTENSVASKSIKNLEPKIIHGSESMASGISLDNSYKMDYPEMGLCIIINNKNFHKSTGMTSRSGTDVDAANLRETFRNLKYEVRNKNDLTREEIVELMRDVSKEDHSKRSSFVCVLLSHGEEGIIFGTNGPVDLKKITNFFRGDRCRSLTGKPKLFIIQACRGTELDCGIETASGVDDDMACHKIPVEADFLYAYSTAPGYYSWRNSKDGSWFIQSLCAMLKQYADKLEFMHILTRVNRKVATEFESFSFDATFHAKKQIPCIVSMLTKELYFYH
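Assay system: Autoprocessing-dead procaspase-3 D3A mutant enzyme; also added: Ac-DEVD-pNA; doses: one concentration, 8.5 µM nominal, 0.8% DMSO; times: 1 h compound preincubation, 2 h substrate hydrolysis at 25 °C; technique: 405 nm absorbance of p-nitroaniline, reads at 0 and 120 min; measure: % activation between DMSO and enzyme-spiked controls; repeats: single replicate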
Arr AP2 block – inhibitors of human beta-arrestin and AP2 interaction; FITC-arrestin peptide / GST-AP2 beads, flow cytometry; AP2 beta2 appendage carries R879A mutation; 0.31% of 340,000 active; inhibition, % at 10 µM; AID 504490;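 active = inhibition above a set limit, near 3 SD of compounds lacking own fluorescence, cut at about 54% in these data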;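 note: plate controls were DMSO wells for no effect and 5 µM unlabelled arrestin peptide for full effect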
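System: GST-AP2 R879A glutathione beads | Also added: FITC-arrestin peptide, 50 nM | Times: 12 min plus 1 h, RT | Signal: Bead flow cytometry, FITC channel | Buffer or medium: PBS with 0.05% Tween 20 and 0.1% BSA | Read-out basis: Percent drop in bead-associated FITC signal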
PLCg1 ctr – inhibits human PLC-gamma1 in PLC-beta3 counter-screen; shares compounds with PLCg1 inh; purified PLC-gamma1, fluorogenic substrate, fluorescence; inhibition, % at 12.3 µM; 3.1% of 3,300 active; AID 743258; in the data active = inhibition above about 9.5%
PLCb3 confirm – confirmation of human PLC-beta3 inhibitors; shares compounds with PLCg1 inh; purified PLC-beta3, fluorogenic substrate fluorescence; inhibition, % at 12.3 µM; 1% of 3,300 active
Active calls of the source: *; · = no result given. Hits are enriched below; roughly 1.9% of the tested compounds scored in any of these assays. Cut-off read from the data, not from the text of the source, unless noted: active = inhibition above about 11%; inactive = the rest.

SMILES	PLCb3 inh	sPLA2-III inh	procasp7 counter	PLCg1 inh	proCasp3 act	Arr AP2 block	PLCg1 ctr	PLCb3 confirm
Cc1c(C(=O)NCc2ccccc2)oc2ccc(S(=O)(=O)N3CCC4(CC3)OCCO4)cc12	1	-16	-1	10*	6	50	-7	-2
O=C(O)c1ccc(NS(=O)(=O)c2cc(Cl)ccc2Cl)cc1	0	0	7	3	-4	0	·	·
COc1ccc(S[C@]2(C(=O)N(C)C)CC(=O)N(C(=O)Nc3ccc(C)c(Cl)c3)[C@@H]2c2ccc(OC)cc2)cc1	-1	0	·	0	·	·	·	·
Cc1nnc(N/N=C/c2ccccc2F)n1N	1	13	-6	12*	4	-4	-4	-1
CC(C)(C)c1ccc(/C=N/NC(=S)NC2CCCCC2)cc1	6	-8	-4	11*	1	19	1	-4
COc1cccc(C2CC(c3cccs3)=NN2C(=O)CSC2=NN3CCCC(=O)N=C3S2)c1OC (stereo not drawn)	-15	1	-1	-11	2	17	·	·
Nc1[nH][nH]c(=O)c1N=Nc1cccc(Cl)c1	11*	-5	2	11*	-2	14	0	4
CCOC(=O)N1C(=O)C2(CCCCC2)N(c2ccccc2Cl)C1=S	2	9	6	11*	6	3	-2	1
CCCC(=O)NNC(=O)CCC(=O)Nc1ccccc1Cl	0	-3	9	10*	15	1	-4	-2
COC(=O)[C@]12C[C@H](CC(=O)NCc3ccccc3)C(=O)N(Cc3ccc4c(c3)OCO4)C1=C[C@H](C(C)C)O[C@@H]2C1CC1	3	-9	·	3	·	·	·	·
O=C(CSc1nc2ccccc2[nH]1)NCCc1ccc(Cl)cc1	6	0	10	11*	0	-9	-1	2
COc1ccc(CCN(C(=O)C(F)(F)F)C(C(=O)NC2CCCCC2)c2ccc(C)s2)cc1 (stereo not drawn)	8	2	1	11*	3	27	1	-4
C=CC[C@@H](CC(=O)N(CCO)Cc1ccccc1)C(=O)N[C@H](COC(=O)[C@@H](CC=C)CC(=O)OC(C)(C)C)Cc1c[nH]c2ccccc12	9	-90	5	9.6*	1	-2	1	-9
C=CCNC(=S)N/N=C/c1ccc(OCc2ccccc2Cl)cc1	-1	7	2	10*	1	1	-5	-9
C=CC[C@@H](CC(=O)N(CCO)Cc1ccccc1)C(=O)NC[C@H](OC(=O)[C@@H](CC=C)Cc1ccc(F)cc1)c1ccccc1	4	-40	12	10*	14	·	-5	-1
O=C1CC2c3cc(-c4cc5ccccc5o4)ccc3CCN2C(=O)CN1Cc1ccccc1 (stereo not drawn)	-7	-18	·	-4	·	·	·	·
O=S(=O)(CS(=O)(=O)c1ccccc1Br)c1ccccc1Br	-1	2	·	22*	·	·	17*	-12
Cc1ccc(C)c(NC2=NS(=O)(=O)c3ccccc32)c1	-1	5	-3	11*	-4	-8	-9	1
CCCNC(=O)c1cc2c(C(F)(F)F)nn(C)c2s1	1	1	24	13*	-4	-2	-5	-1
CCCCNC(=O)C[C@@H]1C(=O)N(Cc2ccc(OC)cc2)C2=CCN(C(=O)OC(C)(C)C)C[C@]21C(=O)OCC	1	-7	·	-1	·	·	·	·
COc1ccc(-c2noc(CCC(=O)NCC3CCCO3)n2)cc1OC (stereo not drawn)	-3	1	-7	-2	-1	-9	·	·
Cc1ccc(N2CCN(/N=C\c3cccnc3)CC2)cc1	3	5	·	0	·	·	·	·
CN1CCN(C(c2ccccc2)c2nnnn2C(C)(C)C)CC1 (stereo not drawn)	5	-3	·	12*	·	·	-1	-7
CCS(=O)(=O)N1CCC(C(=O)NCCCN2CCC(Cc3ccccc3)CC2)CC1	1	1	-4	11*	-2	11	-2	-2
CN1CC[C@]2(CCN3CCc4c(oc5ccccc45)[C@@H]3C2)N(C)C1=O	25*	4	4	-34	4	-4	-15	-14
SMILES	PLCb3 inh	sPLA2-III inh	procasp7 counter	PLCg1 inh	proCasp3 act	Arr AP2 block	PLCg1 ctr	PLCb3 confirm
O=C(Nc1cccc(F)c1)C1CCN(C(=O)NCc2ccccc2)CC1	-4	4	5	-1	-6	43	·	·
O=C(COC(=O)c1ccc([N+](=O)[O-])cc1)NC1CCCC1	1	1	-8	0	1	45	·	·
COc1ccc(NC(=O)CC2C(=O)N(C)C(=S)N2Cc2ccncc2)cc1 (stereo not drawn)	0	-6	9	10*	-3	1	-6	-6
CCNC(=O)N1CCN(c2ccc(N3CCN(C(=O)NCC)[C@@H](C)C3)c(C)c2)[C@H](C)C1	-1	15	·	-1	·	·	·	·
Cc1cccc(NCC(=O)N/N=C\c2cccn2C)c1	-6	0	-11	11*	4	-9	-249	-1
Cc1cccc(-c2cccc3c4c([nH]c23)[C@@H]2C[C@H]3[C@@H](C(=O)N2CC4)[C@H](C)ON3C)c1	-346	-7	·	-243	·	·	·	·
Cc1ccc(N(CC(=O)NC2CCCC2)C(=O)CCC(=O)Nc2nc(C)cs2)cc1	-8	5	-4	9.6*	-3	6	-2	4
COc1ccc(NC(=O)c2ccccn2)cc1S(=O)(=O)N1CCOCC1	0	4	-7	2	-5	9	·	·
COc1cc(CNc2ccc3[nH]c(=O)[nH]c3c2)ccc1OCc1ccccc1C	-75	-1	-9	-41	-6	38	·	·
OCCNc1nc(-c2ccccc2)nc2c1oc1ccccc12	0	-4	-3	0	-1	8	·	·
COc1ccc(-n2c(SCC(=O)Nc3ccc(Oc4ccccc4)cc3)nnc2-c2ccccc2)cc1	4	-2	·	-2	·	·	·	·
O=S1(=O)CC(N2CCN(CC3CC3)CC2)CN1CCc1ccccc1 (stereo not drawn)	5	7	·	6	·	·	·	·
COc1ccc(S(=O)(=O)N2CCN(CCOc3ccc(Br)cc3)CC2)cc1OC	-12	-14	-7	11*	16	-7	4	1
CC(=O)Nc1ccc(C2=NN(Cc3nnc(-c4ccccc4)o3)C(=O)SC2)cc1	9	-12	-7	11*	0	12	-3	-3
COc1ccc(/C=C(/C#N)S(=O)(=O)c2ccc(C)cc2)cc1	0	-15	-2	1	3	4	·	·
O=C(c1ccc(CSc2nc3ccncc3[nH]2)cc1)N1CCN(c2cccc(Cl)c2)CC1	2	-23	-4	16*	-11	4	2	1

Compound activity as filed in PubChem.
